This is an account of results in ChEMBL document CHEMBL1155506 (J Med Chem, 2010).

A short description of data set [1]: Antiplatelet activity in human platelet rich plasma assessed as inhibition of ADP-induced aggregation preincubated for 1 min before 5-HT and ADP challenge measured after 3 mins by turbidimetry.
For data set [2], the target named is T1, 5-hydroxytryptamine receptor 2C (Homo sapiens, UniProt P28335).
T1 sequence (P28335 whole entry): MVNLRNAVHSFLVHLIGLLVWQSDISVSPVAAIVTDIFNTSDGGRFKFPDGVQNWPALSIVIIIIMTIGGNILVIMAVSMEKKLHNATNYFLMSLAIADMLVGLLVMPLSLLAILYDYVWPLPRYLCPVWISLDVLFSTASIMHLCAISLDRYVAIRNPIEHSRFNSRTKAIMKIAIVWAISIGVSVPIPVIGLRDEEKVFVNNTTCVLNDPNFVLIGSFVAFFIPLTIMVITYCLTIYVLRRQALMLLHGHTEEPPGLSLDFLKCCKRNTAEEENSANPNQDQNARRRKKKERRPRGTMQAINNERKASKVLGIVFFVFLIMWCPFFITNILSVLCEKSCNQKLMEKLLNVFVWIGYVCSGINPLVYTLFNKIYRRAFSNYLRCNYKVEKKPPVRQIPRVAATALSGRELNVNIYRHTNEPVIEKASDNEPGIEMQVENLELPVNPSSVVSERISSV
The experiment in a line: Displacement of [125I]DOI from human recombinant 5HT2C receptor expressed in HEK293 cells by scintillation counting. The class given is cell-based. Summed up: (§1)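 Crude plasma membranes from HEK293 cells stably expressing the human receptor (5–25 μg protein), in 20 mM HEPES pH 7.4 with 10 mM MgCl2. Incubated with 0.5 nM [125I]DOI and test compound (1 pM–10 μM) for 1 h at room temperature; nonspecific binding defined with 10 μM cold DOI. Filtered, washed with ice-cold Tris buffer and scintillation counted in triplicate.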

Data set [3] addresses T2, hERG (KCNH2) (Homo sapiens, UniProt Q12809). The experiment in a line: Inhibition of human ERG at 3 uM by patch clamp assay. In general terms: Patch clamp records ionic current or voltage across a cell membrane.
Data set [4] addresses T3, 5-hydroxytryptamine receptor 2A (Homo sapiens, UniProt P28223). As to the kind of experiment: Displacement of [125I]DOI from human recombinant 5HT2A receptor expressed in HEK293 cells by scintillation counting. The class given is cell-based. The essentials:
as §1
(Loss of bound radioactivity is the signal in a displacement assay; it reports binding, not function.)

Data set [5] deals with T2, hERG (KCNH2). As to the kind of experiment: Inhibition of human ERG at 1 uM by patch clamp assay.
A short description of data set [6]: Half life in Sprague-Dawley rat at 10 mg/kg, po by HPLC/MS/MS analysis. Format: ADME, organism-based. Conditions: in vivo. Also on record: dose 10 mg/kg, route oral. The essentials:
(§2)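 Male rats fasted overnight before oral dosing; 10 mg/kg po and 2 mg/kg iv in 80% PEG400/20% phosphate buffered saline. Jugular vein blood was sampled at 0.25–21 h over 24 h, and heparin plasma was assayed by HPLC/MS/MS (MRM, positive electrospray, internal standard; LLOQ 1 ng/mL, ULOQ 2000 ng/mL). %F is taken relative to the 2 mg/kg iv dose. Mean of n = 3 animals.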

The nature of data set [7]: Volume of distribution at steady state in Sprague-Dawley rat at 2 mg/kg, iv after 24 hrs by HPLC/MS/MS analysis. Conditions: in vivo, read-out: Vdss. Format: ADME, organism-based. Also on record: dose 2 mg/kg, route intravenous. The essentials:
as §2

Data set [8] can be described thus: Total clearance in Sprague-Dawley rat at 2 mg/kg, iv after 24 hrs by HPLC/MS/MS analysis. The class given is ADME, organism-based. Also on record: dose 2 mg/kg, route intravenous. The following applies: in vivo. The essentials:
as §2

Data set [9] is described as follows: Bioavailability in Sprague-Dawley rat at 2 mg/kg, iv after 24 hrs by HPLC/MS/MS analysis. Format: ADME, organism-based. The following applies: in vivo. Summed up: as §2
Data set [10] is described as follows: Cmax in Sprague-Dawley rat at 10 mg/kg, po after 24 hrs by HPLC/MS/MS assay. Also on record: dose 10 mg/kg, route oral. The following applies: in vivo. Format: ADME, organism-based. Summed up: as §2
Data set [11] is described as follows: AUC (0 to last) in Sprague-Dawley rat at 10 mg/kg, po after 24 hrs by HPLC/MS/MS analysis. The class given is ADME, organism-based. Also on record: time 0 - last, dose 10 mg/kg, route oral. Conditions: plasma. Summed up:
as §2

Data set [12] concerns the target Voltage-gated inwardly rectifying potassium channel KCNH2 (Homo sapiens, UniProt Q12809). As to the kind of experiment: Inhibition of human ERG by patch clamp assay.
For data set [13], the target named is T3, 5-hydroxytryptamine receptor 2A. The experiment in a line: Inverse agonist activity at human 5HT2A receptor expressed in HEK293 cells assessed as inhibition of inositol phosphate accumulation. The class given is functional, cell-based.

For orientation: IC50 means the concentration that inhibits the measured activity by half. One may read the Ki as a dissociation constant, usually derived from enzyme kinetics or from competition with a known ligand. As a reminder, the inhibition is the drop in the measured response relative to a control, in per cent. High values mean a response far below the control, low ones a response near the control. By half-life is commonly meant how long it takes for the measured level to halve. A lower half-life goes with fast loss. As usually defined, the clearance is the volume of plasma or blood freed of the substance per unit of time. The bioavailability is dose-corrected exposure relative to a reference, in per cent. Read a high bioavailability as good availability. For orientation: Cmax means the peak of the concentration-time curve. The AUC(0-t) is the area under the concentration-time curve up to a stated or last time point. A high value points to more exposure.

T2 sequence (Q12809 whole entry): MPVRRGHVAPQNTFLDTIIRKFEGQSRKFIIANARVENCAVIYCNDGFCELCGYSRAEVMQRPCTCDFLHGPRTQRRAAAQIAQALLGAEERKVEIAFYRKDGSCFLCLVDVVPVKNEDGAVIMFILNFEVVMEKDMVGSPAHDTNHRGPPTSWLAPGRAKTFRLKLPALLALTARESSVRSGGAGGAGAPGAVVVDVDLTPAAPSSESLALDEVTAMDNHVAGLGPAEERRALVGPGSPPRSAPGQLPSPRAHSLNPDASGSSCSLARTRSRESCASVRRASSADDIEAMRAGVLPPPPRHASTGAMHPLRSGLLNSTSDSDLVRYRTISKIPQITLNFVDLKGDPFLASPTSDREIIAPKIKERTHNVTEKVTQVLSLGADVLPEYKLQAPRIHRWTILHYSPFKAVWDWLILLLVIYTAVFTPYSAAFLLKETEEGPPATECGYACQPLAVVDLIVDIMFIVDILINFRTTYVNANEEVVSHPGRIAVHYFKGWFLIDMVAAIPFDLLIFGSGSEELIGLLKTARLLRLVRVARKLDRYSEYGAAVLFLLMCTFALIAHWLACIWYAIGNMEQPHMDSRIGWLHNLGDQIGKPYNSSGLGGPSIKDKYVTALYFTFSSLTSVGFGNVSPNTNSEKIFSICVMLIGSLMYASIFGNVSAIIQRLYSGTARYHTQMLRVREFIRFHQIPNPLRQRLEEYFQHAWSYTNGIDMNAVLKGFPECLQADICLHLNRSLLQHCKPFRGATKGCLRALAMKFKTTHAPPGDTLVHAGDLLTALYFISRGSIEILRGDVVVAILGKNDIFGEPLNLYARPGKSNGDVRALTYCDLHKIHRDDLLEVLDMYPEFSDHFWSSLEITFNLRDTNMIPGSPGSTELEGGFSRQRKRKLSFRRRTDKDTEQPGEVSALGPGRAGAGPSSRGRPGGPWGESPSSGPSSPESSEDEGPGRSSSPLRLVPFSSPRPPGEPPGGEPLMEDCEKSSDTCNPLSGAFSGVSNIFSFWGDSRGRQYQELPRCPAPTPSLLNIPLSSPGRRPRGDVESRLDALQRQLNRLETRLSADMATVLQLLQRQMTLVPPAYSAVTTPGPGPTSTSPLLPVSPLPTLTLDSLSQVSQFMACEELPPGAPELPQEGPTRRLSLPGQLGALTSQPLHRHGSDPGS
T3 sequence (P28223 whole entry): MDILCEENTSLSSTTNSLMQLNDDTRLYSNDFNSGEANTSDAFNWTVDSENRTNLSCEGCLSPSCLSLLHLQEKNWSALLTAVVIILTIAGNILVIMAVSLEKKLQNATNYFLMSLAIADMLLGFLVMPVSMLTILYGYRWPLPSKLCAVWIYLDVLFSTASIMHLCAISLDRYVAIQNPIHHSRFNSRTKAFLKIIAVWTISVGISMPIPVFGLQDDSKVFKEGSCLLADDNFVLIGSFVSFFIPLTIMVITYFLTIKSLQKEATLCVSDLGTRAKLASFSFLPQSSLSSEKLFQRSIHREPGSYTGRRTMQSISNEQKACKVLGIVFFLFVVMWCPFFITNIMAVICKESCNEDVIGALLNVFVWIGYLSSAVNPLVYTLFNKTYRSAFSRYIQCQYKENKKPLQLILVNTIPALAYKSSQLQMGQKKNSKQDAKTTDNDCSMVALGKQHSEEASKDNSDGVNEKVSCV
Voltage-gated inwardly rectifying potassium channel KCNH2, sequence (Q12809 whole entry): as the sequence (Q12809 whole entry) above

Consider `COc1cccc(C(=O)Nc2ccc(OCCN)c(-c3ccnn3C)c2)c1`, for which the 50% inhibitory concentration (IC50) in [1] is 6.9 nM. Besides, the inhibition constant (Ki) in data set [2] amounted to 2350 nM; in data set [4] it was 2.2 nM. The same molecule gave an inhibition at 3 µM at hERG (KCNH2) [3] of 22%.
As to `CC(=O)N1CCN(CCOc2ccc(NC(=O)c3cccc(C(F)(F)F)c3)cc2-c2ccnn2C)CC1`, the half-maximal inhibitory concentration (IC50) in [1] was 145 nM. Further, the values for the Ki in data set [2] and in data set [4] were 5610 nM and 4.3 nM, respectively. Moreover, 3 µM produced 75% inhibition at hERG (KCNH2) [3].
`Cn1nccc1-c1cc(NC(=O)c2cccc(C(F)(F)F)c2)ccc1OCCN1CCNC(=O)C1`: the inhibitory constant (Ki) was more than 10000 nM in [2] and 287 nM in [4].
In the case of `Cn1nccc1-c1cc(NC(=O)c2ccc(C(F)(F)F)cc2)ccc1OCCN1CCOCC1`, the IC50 in data set [1] came to 61 nM. Also, the results for the inhibition constant (Ki) in data set [2] and in data set [4] were 5900 nM and 2.4 nM, respectively. On hERG (KCNH2) [5], this molecule returned an inhibition at 1 µM of 33%.
Take `Cn1nccc1-c1cc(NC(=O)c2ccc(C(F)(F)F)cc2)ccc1OCCN1CCCC1`: the IC50 in data set [1] came out at 2 nM. Moreover, the results for the Ki in [2] and in data set [4] were 225 nM and 1.9 nM, respectively. The molecule further showed an inhibition at 1 µM against hERG (KCNH2) [5] of 66%. Besides, in [6], the half-life is 2.8 h. In addition, in [7], the Vd amounted to 5.4 L/kg. The molecule also had a clearance in data set [8] of 18.3 mL/min/kg. In addition, the bioavailability in [9] came to 43%. The molecule also returned a Cmax in data set [10] of 453 ng/mL. Further, the area under the curve AUC(0-t) at 24 h in [11] was found to be 3830 ng·h/mL.
For `Cn1ncc(Cl)c1-c1cc(NC(=O)c2cccc(F)c2)ccc1OCCN1CCOCC1`, in data set [1], the IC50 was 22 nM. For the same molecule, the Ki in [2] turned out to be 3380 nM; in data set [4], 0.6 nM. Moreover, on hERG (KCNH2) [3], the inhibition at 3 µM was found to be 46%.
As for `Cn1nccc1-c1cc(NC(=O)c2cccc(F)c2)ccc1OCCN1CCOCC1`, the half-maximal inhibitory concentration (IC50) in data set [1] worked out at 86 nM. Further, the Ki in data set [2] is more than 10000 nM; in data set [4], 5.1 nM. On hERG (KCNH2) [3], this molecule gave an inhibition at 3 µM of 43%.
With `COc1cccc(C(=O)Nc2ccc(OCCN3CCN(S(C)(=O)=O)CC3)c(-c3ccnn3C)c2)c1`, the Ki in data set [2] is more than 10000 nM; in data set [4], 28 nM. The molecule further showed an inhibition at 3 µM against hERG (KCNH2) [3] of 23%.
Consider `COc1cccc(C(=O)Nc2ccc(OCCN3CCN(C(N)=O)CC3)c(-c3ccnn3C)c2)c1`, for which the IC50 in [1] came to 57 nM. Further, the inhibitory constant (Ki) in data set [2] worked out at 5890 nM; in [4] it was 5.1 nM. In addition, on hERG (KCNH2) [3], the inhibition at 3 µM came out at 17%.
Turning to `COc1cccc(C(=O)Nc2ccc(OCCN3CCN(C(C)=O)CC3)c(-c3ccnn3C)c2)c1`, the IC50 in [1] was found to be 77 nM. The Ki in data set [2] was more than 10000 nM; in data set [4], 4.5 nM. At hERG (KCNH2) [3], this molecule yielded an inhibition at 3 µM of 24%.
As for `Cn1nccc1-c1cc(NC(=O)c2ccc(F)cc2F)ccc1OCCN1CCOCC1`, the half-inhibitory concentration (IC50) in [1] was 27 nM; in data set [12], 4100 nM. Besides, the inhibitory constant (Ki) in [2] was more than 10000 nM; in data set [4], 8.6 nM. The molecule also yielded an inhibition at 1 µM against hERG (KCNH2) [5] of 16%. Moreover, in data set [6], the half-life was 1.5 h. Also, the Vd in data set [7] was 11.7 L/kg. This molecule showed a clearance in [8] of 233 mL/min/kg. For the same molecule, in data set [9], the bioavailability came out at 22%. In data set [10], this molecule returned a Cmax of 56 ng/mL. Moreover, the AUC(0-t) at 24 h in [11] stood at 171 ng·h/mL.
As for `CC(=O)N1CCN(CCOc2ccc(NC(=O)c3cccc(F)c3)cc2-c2ccnn2C)CC1`, the 50% inhibitory concentration (IC50) in data set [1] was determined as 40 nM. Moreover, the Ki was more than 10000 nM in data set [2] and 15 nM in data set [4].
Turning to `Cn1ncc(Cl)c1-c1cc(NC(=O)c2cccc(C(F)(F)F)c2)ccc1OCCN1CCNC(=O)C1`, the IC50 in data set [1] came out at 127 nM. The inhibition constant Ki in [2] was more than 10000 nM; in data set [4] it was 5.3 nM. This molecule also registered an inhibition at 3 µM against hERG (KCNH2) [3] of 53%.
Consider `Cn1nccc1-c1cc(NC(=O)c2ccc(F)cc2)ccc1OCCN1CCOCC1`, for which, in data set [1], the half-inhibitory concentration (IC50) was determined as 100 nM. For the same molecule, the Ki in [2] was more than 10000 nM; in data set [4], 18 nM.
On to `Cn1nccc1-c1cc(NC(=O)c2ccc(F)c(F)c2)ccc1OCCN1CCOCC1`, for which the IC50 in [1] amounted to 29 nM. Besides, the Ki was more than 10000 nM in data set [2] and 4.1 nM in data set [4]. The molecule also yielded an inhibition at 3 µM at hERG (KCNH2) [3] of 56%.
With `Cn1nccc1-c1cc(NC(=O)c2cccc(C(F)(F)F)c2)ccc1OCCN1CCCC1`, the IC50 in [1] came out at 3.2 nM; in data set [13], 23 nM. Besides, the values for the Ki in data set [2] and in [4] were 1140 nM and 0.6 nM, respectively. The inhibition at 1 µM at hERG (KCNH2) [5] amounted to 80%.
In the case of `Cn1nccc1-c1cc(NC(=O)c2cccc(C(F)(F)F)c2)ccc1OCCN1CCC(F)(F)C1`, the IC50 in data set [1] worked out at 189 nM. Moreover, the inhibition constant (Ki) in data set [2] came out at 9250 nM; in data set [4] it was 12 nM. At hERG (KCNH2) [3], this molecule came in with an inhibition at 3 µM of 50%.
For the molecule `Cn1nccc1-c1cc(NC(=O)c2cccc(C(F)(F)F)c2)ccc1OCCN1CCOCC1`, the IC50 in [1] is 18 nM. The Ki is more than 10000 nM in data set [2] and 0.7 nM in [4]. In addition, the half-life in data set [6] is 1.8 h. Besides, the Vd in data set [7] was 5.1 L/kg. The molecule also had a clearance in [8] of 160 mL/min/kg. Moreover, the bioavailability in data set [9] came out at 27%. The molecule also had a Cmax in data set [10] of 202 ng/mL. In data set [11], this molecule showed an AUC(0-t) at 24 h of 288 ng·h/mL.
In the case of `COc1cccc(C(=O)Nc2ccc(OCCNCCO)c(-c3ccnn3C)c2)c1`, the half-inhibitory concentration (IC50) in data set [1] was determined as 5.8 nM. Further, the figures for the Ki in data set [2] and in data set [4] were 5870 nM and 1.8 nM, respectively. The molecule also had an inhibition at 3 µM on hERG (KCNH2) [3] of 36%.
The corresponding values for `CC(=O)N1CCN(CCOc2ccc(NC(=O)c3cccc(F)c3)cc2-c2c(Cl)cnn2C)CC1` are 70 nM, 8600 nM, 2.2 nM and 43%.
